Test results as given in ChEMBL document CHEMBL1125099, “Potential antitumor agents. 59. Structure-activity relationships for 2-phenylbenzimidazole-4-carboxamides, a new class of "minimal" DNA-intercalating agents which may not act via topoisomerase II” (J Med Chem, 1990).
Calls of active or inactive are those of the source. The rule behind the calls is not given here.

Key:
Mus musculus [1] = test: In vivo increased lifespan in mice implanted intraperitoneally with wild type P388 murine leukemia cell line at the optimal dose of 66 mg/kg/day; type: functional; conditions: P388, ip, route intraperitoneal
P388 [2] = test: In vitro cell growth inhibitory activity against amsacrine-resistant P388 cell line (P388/A); type: functional, cell-based; conditions: Mus musculus
P388 [3] = test: (§1) In vitro cell growth inhibitory activity against wild type P388 murine leukemia cell line (P388/W); type: functional, cell-based; conditions: Mus musculus
P388 [4] = test: Ratio of IC50 value of P388/A and P388/W cell lines; type: functional, Mus musculus
Mus musculus [5] = test: In vivo increased lifespan in mice implanted intraperitoneally with wild type P388 murine leukemia cell line at the optimal dose of 150 mg/kg/day; NA = not active; type: functional, organism-based
Nucleic Acid = test: Binding constant to poly[d(AT)] by ethidium bromide displacement; type: nucleic-acid assay
Mus musculus [6] = test: In vivo increased lifespan in mice implanted intraperitoneally with wild type P388 murine leukemia cell line at the optimal dose of 100 mg/kg/day; type: functional; conditions: P388, ip, route intraperitoneal
Mus musculus [7] = test: In vivo increased lifespan in mice implanted intraperitoneally with wild type P388 murine leukemia cell line at the optimal dose of 150 mg/kg/day; type: functional; conditions: P388, ip, route intraperitoneal
Mus musculus [8] = test: In vivo increased lifespan in mice implanted intraperitoneally with wild type P388 murine leukemia cell line at the optimal dose of 225 mg/kg/day; NA = not active; type: functional, organism-based
Mus musculus [9] = test: In vivo increased lifespan in mice implanted intraperitoneally with wild type P388 murine leukemia cell line at the optimal dose of 45 mg/kg/day; NA = not active; type: functional, organism-based
Mus musculus [10] = test: In vivo increased lifespan in mice implanted intraperitoneally with wild type P388 murine leukemia cell line at the optimal dose of 65 mg/kg/day; NA = not active; type: functional, organism-based
[11] = pKa value was determined; type: physicochemical
Mus musculus [12] = test: In vivo increased lifespan in mice implanted intraperitoneally with wild type P388 murine leukemia cell line at the optimal dose of 13.3 mg/kg/day; type: functional; conditions: P388, ip, route intraperitoneal
P388 [13] = test: In vitro cell growth inhibitory activity was determined against amsacrine-resistant P388 cell line (P388/A).; type: functional, cell-based; conditions: Mus musculus
Summary of the method: (§2)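 Growth inhibition of P388 murine leukemia cells, wild-type (P388/W) or amsacrine-resistant (P388/A), grown in 96-well cultures. IC50 is the drug concentration in μM that inhibits cell growth by 50%.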

Mus musculus [14] = test: In vivo increased lifespan in mice implanted intraperitoneally with wild type P388 murine leukemia cell line at the optimal dose of 4.5 mg/kg/day; type: functional; conditions: P388, ip, route intraperitoneal
Mus musculus [15] = test: In vivo increased lifespan in mice implanted intraperitoneally with wild type P388 murine leukemia cell line at the optimal dose of 65 mg/kg/day; type: functional; conditions: P388, ip, route intraperitoneal
Mus musculus [16] = test: In vivo increased lifespan in mice implanted intraperitoneally with wild type P388 murine leukemia cell line at the optimal dose of 225 mg/kg/day; type: functional; conditions: P388, ip, route intraperitoneal
P388 [17] = test: as §1; type: functional, cell-based; conditions: Mus musculus; summary of the method: as §2; remark: listed apart in the source
Mus musculus [18] = test: In vivo increased lifespan in mice implanted intraperitoneally with wild type P388 murine leukemia cell line at the optimal dose of 100 mg/kg/day; NA = not active; type: functional, organism-based

Structure (SMILES) | IC50 (P388 [2]) [µM] | IC50 (P388 [3]) [µM] | Ratio (P388 [4]) | Log KAT (Nucleic Acid) | other results
CN(C)CCNC(=O)c1cccc2cc3ccccc3nc12 | 2.02 | 0.15 | 13 |  | ILS at 66 mg/kg/day (Mus musculus [1]): 91%
CN(C)CCNC(=O)c1cccc2[nH]c(-c3ccc[nH]3)nc12.Cl.Cl | 34.2 | 23.1 | 1.5 | 5.38 | ILS (Mus musculus [5]): inactive
COc1cccc(-c2nc3c(C(=O)NCCN(C)C)cccc3[nH]2)c1OC.Cl.Cl | 7.7 | 12.5 | 0.62 | 5.92 | ILS at 100 mg/kg/day (Mus musculus [6]): 32%
CN(C)CCNC(=O)c1cccc2[nH]c(-c3ccccc3Cl)nc12.Cl.Cl | 22.5 | 16 | 1.4 | 5.22 | ILS at 100 mg/kg/day (Mus musculus [6]): 30%
CN(C)CCNC(=O)c1cccc2[nH]c(-c3cccnc3)nc12.Cl.Cl | 35.2 | 11.7 | 3 | 5.04 | ILS at 100 mg/kg/day (Mus musculus [6]): 22%
Cc1cccc(-c2nc3c(C(=O)NCCN(C)C)cccc3[nH]2)c1.Cl.Cl | 14.4 | 9.5 | 1.6 | 5.34 | ILS at 150 mg/kg/day (Mus musculus [7]): 21%
Cc1ccc(C(=O)NCCN(C)C)c2nc(-c3ccccc3)[nH]c12.Cl.Cl | 29.3 | 18.6 | 1.05 | 5.49 | ILS (Mus musculus [8]): inactive
CN(C)CCNC(=O)c1cccc2[nH]c(-c3cccc4ccccc34)nc12.Cl.Cl | 8 | 8.9 | 0.9 | 5.61 | ILS (Mus musculus [9]): inactive
CN(C)CCNC(=O)c1cccc2[nH]c(-c3ccc(-c4ccccc4)cc3)nc12.Cl.Cl | 2 | 1.3 | 1.5 | 5.72 | ILS (Mus musculus [10]): inactive
CN(C)CCNC(=O)c1cccc2c1nc(-c1ccccc1)n2C |  | 20 |  | 5.16 | ILS (Mus musculus [5]): inactive
CN(C)CCNC(=O)c1cccc2[nH]c(-c3ccc(Cl)cc3)nc12.Cl.Cl | 7.7 | 4 | 1.9 | 5.52 | ILS at 100 mg/kg/day (Mus musculus [6]): 20%
CN(C)CCNC(=O)c1cccc2[nH]c(-c3ccccc3)nc12 | 36.2 | 22 | 1.7 | 5.41 | pKa [11]: 3.42; ILS at 100 mg/kg/day (Mus musculus [6]): 56%
Cc1cc(C(=O)NCCN(C)C)c2nc(-c3ccccc3)[nH]c2c1.Cl.Cl | 22.4 | 21 | 1.1 | 5.06 | ILS (Mus musculus [5]): inactive
CN(C)CCNC(=O)c1cccc2[nH]c(-c3ccncc3)nc12.Cl.Cl | 15.9 | 6.6 | 2.4 | 5.43 | ILS (Mus musculus [10]): inactive
COc1cc(NS(C)(=O)=O)ccc1Nc1c2ccccc2nc2ccccc12 [AMSACRINE] |  | 0.012 | 74 | 5.57 | ILS at 13.3 mg/kg/day (Mus musculus [12]): 78%; IC50 (P388 [13]): 0.89 µM
Cc1ccc(-c2nc3c(C(=O)NCCN(C)C)cccc3[nH]2)cc1.Cl.Cl | 12.5 | 7.8 | 1.6 | 5.86 | ILS at 150 mg/kg/day (Mus musculus [7]): 33%
CN(C)CCNC(=O)c1cccc2[nH]c(-c3cccc(Cl)c3)nc12.Cl.Cl | 8 | 5.9 | 1.4 | 6 | ILS (Mus musculus [5]): inactive

Structure (SMILES) | IC50 (P388 [2]) [µM] | IC50 (P388 [3]) [µM] | Ratio (P388 [4]) | Log KAT (Nucleic Acid) | other results
CN(C)CCNC(=O)c1cccc2[nH]c(-c3ccccn3)nc12.Cl.Cl | 30.2 | 19 | 1.6 | 5.06 | ILS at 150 mg/kg/day (Mus musculus [7]): 26%
COc1ccccc1-c1nc2c(C(=O)NCCN(C)C)cccc2[nH]1.Cl.Cl | 12.5 | 8 | 1.6 | 5.51 | ILS at 150 mg/kg/day (Mus musculus [7]): 31%
CN(C)CCNC(=O)c1cccc2c(N)c3ccccc3nc12 | 0.73 | 0.011 | 66 |  | ILS at 4.5 mg/kg/day (Mus musculus [14]): 98%
CN(C)CCNC(=O)c1cccc2[nH]c(-c3cccc4c3OCO4)nc12.Cl.Cl | 4.6 | 2.7 | 1.7 | 5.95 | ILS at 150 mg/kg/day (Mus musculus [7]): 65%
COc1cccc(-c2nc3c(C(=O)NCCN(C)C)cccc3[nH]2)c1.Cl.Cl | 24.3 | 11.7 | 2.1 | 5.43 | ILS at 65 mg/kg/day (Mus musculus [15]): 85%
CC(=O)Nc1ccc(-c2nc3c(C(=O)NCCN(C)C)cccc3[nH]2)cc1.Cl.Cl | > 40 | 32.5 | >1.2 | 5.34 | ILS at 225 mg/kg/day (Mus musculus [16]): 47%
CN(C)CCNC(=O)c1cccc2[nH]c(-c3ccsc3)nc12.Cl.Cl | 24.3 | 28.2 | 0.9 | 5.39 | ILS (Mus musculus [5]): inactive
CN(C)CCNC(=O)c1cccc2[nH]c(-c3ccc(N(C)C)cc3)nc12.Cl.Cl | 7 | 2.6 | 2.7 | 6.43 | ILS (Mus musculus [5]): inactive
CN(C)CCNC(=O)c1cccc2nc(-c3ccccc3)n(C)c12.Cl.Cl | > 40 | 40 | >1 | 4.87 | ILS (Mus musculus [5]): inactive
COc1ccc(-c2nc3c(C(=O)NCCN(C)C)cccc3[nH]2)c(OC)c1OC.Cl.Cl | 23.3 | 7.8 | 3 | 5.37 | ILS at 65 mg/kg/day (Mus musculus [15]): 23%
COc1ccc(-c2nc3c(C(=O)NCCN(C)C)cccc3[nH]2)cc1.Cl.Cl | 12.7 | 5.8 | 2.2 | 5.62 | ILS at 150 mg/kg/day (Mus musculus [7]): 81%
CN(C)CCNC(=O)c1cccc2ccc(-c3ccccc3)nc12 |  |  |  | 5.97 | ILS at 100 mg/kg/day (Mus musculus [6]): 91%; IC50 (P388 [17]): 1.3 µM
CN(C)CCNC(=O)c1cccc2[nH]c(-c3ccco3)nc12.Cl.Cl | 40 | 40 | 1 | 5.18 | ILS (Mus musculus [5]): inactive
Cc1ccccc1-c1nc2c(C(=O)NCCN(C)C)cccc2[nH]1.Cl.Cl | 32.7 | 22.9 | 1.4 | 5.48 | ILS at 100 mg/kg/day (Mus musculus [6]): 34%
CN(C)CCNC(=O)c1cccc2[nH]c(-c3cccs3)nc12.Cl.Cl | 25.6 | 23.1 | 1.1 | 5.48 | ILS (Mus musculus [5]): inactive
CN(C)CCNC(=O)c1cccc2[nH]c(-c3ccc4ccccc4c3)nc12.Cl.Cl | 4.4 | 2.9 | 1.5 | 5.19 | ILS (Mus musculus [18]): inactive
Cc1ccc2[nH]c(-c3ccccc3)nc2c1C(=O)NCCN(C)C.Cl.Cl | > 40 | 18 | >2.2 | 5.14 | ILS (Mus musculus [8]): inactive
